From ChEMBL document CHEMBL1212810, “Carbon metabolism-mediated myogenic differentiation” (Nat Chem Biol, 2010)
Calls of active or inactive are those of the source. The calls are words filed in the database; no cut-off is given here.

Key:
Type in all cases: functional, cell-based
[1] = tested on: C2C12; assay: Inhibition of shATP citrate lyase-induced cell differentiation in mouse C2C12 assessed as myosin heavy chain expression at 100 nM
[2] = tested on: C2C12; assay: Induction of cell differentiation in mouse C2C12 cells assessed as myosin heavy chain expression at 10 uM in presence of 250 uM cholesterol
[3] = tested on: C2C12; assay: Induction of cell differentiation in mouse C2C12 cells assessed as myosin heavy chain expression at 5 uM
How it was run: (§1)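 Mouse C2C12 myoblasts were treated with statin. Differentiation was read as myosin heavy chain expression by immunofluorescence.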

[4] = tested on: C2C12; assay: Induction of cell differentiation in mouse C2C12 cells assessed as myosin heavy chain expression at 10 uM; how it was run: as §1
[5] = tested on: C2C12; assay: Induction of cell differentiation in mouse C2C12 cells assessed as myosin heavy chain expression at 1 uM; how it was run: as §1
[6] = tested on: RD; assay: Induction of cell differentiation of human RD cells assessed as troponin expression after 4 days by immunofluorescence method
How it was run: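 Human RD embryonal rhabdomyosarcoma cells were treated in normal growth medium for four days, then scored for differentiation.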

[7] = tested on: RD; assay: Inhibition of anchorage-independent growth in human RD cells at 10 uM
How it was run: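 Human RD embryonal rhabdomyosarcoma cells were treated and scored for anchorage-independent growth on soft agar.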

[8] = tested on: C2C12; assay: Inhibition of serum withdrawal-induced cell differentiation in mouse C2C12 cells assessed as myosin heavy chain expression

With `CC(/C=C/C(=O)NO)=C\[C@@H](C)C(=O)c1ccc(N(C)C)cc1` the inhibition [1] was “Active”.

In the case of `CC[C@H](C)C(=O)O[C@H]1C[C@H](O)C=C2C=C[C@H](C)[C@H](CC[C@@H](O)C[C@@H](O)CC(=O)O)[C@H]21`, the Activity [2] is reported as “Active”, the Activity [3] is reported as “Active” and the Activity [4] is reported as “Active”.

In the case of `CC(C)n1c(/C=C/C(O)CC(O)CC(=O)O)c(-c2ccc(F)cc2)c2ccccc21` (centres undefined), the Activity [5] is reported as “Active”, the Activity [6] is reported as “Active” and the inhibition [7] is reported as “Active”.

With `CC(C)CCC[C@@H](C)[C@H]1CC[C@H]2[C@@H]3CC=C4C[C@@H](O)CC[C@]4(C)[C@H]3CC[C@]12C` the inhibition [8] was “Active”.

For `CC(C)c1c(C(=O)Nc2ccccc2)c(-c2ccccc2)c(-c2ccc(F)cc2)n1CC[C@@H](O)C[C@@H](O)CC(=O)O`, the Activity [5] was “Active”.
